From PubChem
The list is not random: actives were taken first. Their share in the collection is about 1.4%.
FXIIa inh: blocks human coagulation factor XIIa protease activity | P00748 | purified FXIIa, Boc-QGR-AMC fluorogenic substrate, 2 h | inhibition, % at 5 µM | hit rate 0.3% among 220,000; in the data active means inhibition above about 40%
FXIa inh 1536: inhibitors of human coagulation factor XIa. P03951. purified FXIa, Boc-Glu-Ala-Arg-AMC fluorogenic substrate. inhibition, % at 5 µM. hit rate 0.14% among 220,000;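 active means inhibition of at least 40%; inactive means inhibition below 40%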;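 further: fluorescence of freed AMC excited at 355 nm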
Target sequence (P03951 19-387 limits assumed): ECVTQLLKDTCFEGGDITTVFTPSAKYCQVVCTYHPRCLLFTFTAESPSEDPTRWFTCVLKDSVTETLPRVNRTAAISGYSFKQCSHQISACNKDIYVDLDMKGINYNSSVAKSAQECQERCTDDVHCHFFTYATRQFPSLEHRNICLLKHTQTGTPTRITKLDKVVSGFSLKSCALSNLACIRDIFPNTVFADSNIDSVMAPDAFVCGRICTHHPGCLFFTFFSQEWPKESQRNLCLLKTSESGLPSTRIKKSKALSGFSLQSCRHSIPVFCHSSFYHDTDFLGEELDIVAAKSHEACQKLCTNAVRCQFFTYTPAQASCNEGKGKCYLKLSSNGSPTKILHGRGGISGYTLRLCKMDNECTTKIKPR
Target sequence (P03951 388-625 limits assumed): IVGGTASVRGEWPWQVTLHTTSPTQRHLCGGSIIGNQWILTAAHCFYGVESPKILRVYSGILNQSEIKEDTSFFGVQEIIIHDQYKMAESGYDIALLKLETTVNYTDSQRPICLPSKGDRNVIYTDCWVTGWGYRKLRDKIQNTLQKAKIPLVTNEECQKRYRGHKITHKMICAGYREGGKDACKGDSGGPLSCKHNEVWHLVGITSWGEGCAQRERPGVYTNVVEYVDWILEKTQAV
Furin inhibitor: human furin inhibition. hit rate 0.061% among 220,000. purified furin, fluorogenic substrate cleavage. AID 463115. inhibition, % at 20 µM or 30 µM. P09958; in the data active means inhibition above about 25%
hK5 inh: kallikrein 5 (human) inhibition; Q9Y337; AID 873; recombinant hK5, fluorogenic AMC substrate cleavage; inhibition, % at 5 µM; hit rate 0.59% among 210,000;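 active means inhibition of 40% or more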
Thrombin inh: thrombin (human) inhibition. AID 1046. alpha-thrombin, Boc-VPR-AMC fluorogenic substrate cleavage. hit rate 0.26% among 220,000. P00734. inhibition, % at 5 µM;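 active means inhibition at or above 40%; inactive means inhibition below 40%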
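Test system: human alpha-thrombin protein / Dosing: one concentration per compound, 5 µM, with 0.2% DMSO / Medium: pH 7.5 Tris-saline with Tween 20 / Benchmarks: no-compound enzyme wells and no-enzyme blanks / Read-out basis: percent inhibition of thrombin substrate cleavage / Timing: reaction at room temperature / Measured by: fluorescence, ex 355 nm, em 460 nm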
Calpain2 inh: inhibitors of pig calpain II; purified calpain II, fluorogenic peptide substrate, 30 min; inhibition, % at 16 µM; hit rate 0.37% among 220,000;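 active means inhibition above about 50%, limit read from the data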
A number is an active result; n = inactive; x = no result shown.

SMILES	FXIIa inh	FXIa inh 1536	Furin inhibitor	hK5 inh	Thrombin inh	Calpain2 inh
O=C(/C=C/c1cccc(Br)c1)Nc1nn[nH]n1	n	n	n	n	n	n
Cc1nn2c(CN(C(=O)CN3CCOCC3)c3ccccc3)nnc2c2ccccc12	42	n	n	n	n	n
CCOC(=O)NC(=O)CSc1nc2ccc([N+](=O)[O-])cc2[nH]1	n	n	n	44	n	n
CCCCCCc1cc2cc(S(=O)(=O)c3ccc(F)c(Cl)c3)c(=O)oc2cc1O	n	n	n	n	n	n
Cc1cc(C(C#N)c2cccc(Cl)c2)n2ncnc2n1 (stereo not given)	41.9	n	n	n	n	n
COc1ccc(C2NCCc3c2[nH]c2ccccc32)cc1CSc1nc2ccccc2s1 (stereo not given)	n	n	n	n	n	n
O=C(CCc1ccccc1)NCCc1nc2ccccc2[nH]1	n	n	n	n	n	n
C=CCNC(=S)Nc1cccc([N+](=O)[O-])c1	n	n	n	n	n	n
COc1ccc(-c2[nH]ncc2C2N=C(N)Nc3nc4ccccc4n32)cc1 (stereo not given)	n	47	n	n	n	n
O=C(CSCc1c(F)cccc1Cl)Nc1ccccc1C(=O)N1CCOCC1	n	n	n	n	n	n
CC(CCc1ccccc1)NC(=O)CSc1ccccc1 (stereo not given)	n	n	n	n	n	n
CCOC(=O)C1CCN(c2ccc(Cl)nn2)CC1	n	n	n	n	n	n
Cc1ccc(CN(C)C(=O)CC2C(=O)NCCN2CC2CCCCC2)cc1 (stereo not given)	n	n	n	x	n	n
CC1CCN(CC(=O)Nc2ccccc2C#N)CC1	n	n	n	n	42.5	n
Cn1c(SCC(=O)NC(C)(C)C)nnc1-c1ccc(C(C)(C)C)cc1	n	n	n	42	n	n
O=c1[nH]ncc(NCc2ccc(Cl)cc2)c1Cl	n	n	n	n	x	n
COc1ccc(-n2c(SCC(=O)Nc3cc(C)on3)nc3c(c2=O)SCC3)cc1	n	n	n	102	n	n
CCCCN(C(=O)CSc1nnc(Nc2ccccc2)s1)c1c(N)n(CCC)c(=O)[nH]c1=O	n	n	n	n	n	n
CC(C)c1ccc(CN2CCN(C(=O)CCl)CC2)cc1	n	n	n	n	n	n
O=C(NCc1ccc(F)cc1)c1ccc(S(=O)(=O)Nc2cccc(C(F)(F)F)c2)cc1	n	n	n	49	n	n
Cc1ccc(-c2noc(CN(C(=O)CCCN3C(=O)c4ccccc4C3=O)C(C)C)n2)cc1	x	x	n	x	x	x
CS(=O)(=O)N1CCc2cc(C(=O)NC3CC3)ccc21	n	n	n	n	n	n
Fc1ccc(Oc2cnc3ccccc3n2)cc1	n	n	n	n	95.3	n
CCOC(=O)c1ccc(NC(=O)NC2CCN(CC(=O)NCc3ccc4c(c3)OCO4)CC2)cc1	n	n	n	n	43	n
CC(C)CCNC(=O)[C@H](CC(C)C)NC(=O)[C@H]1O[C@@H]1C(=O)O	n	n	n	n	n	100
SMILES	FXIIa inh	FXIa inh 1536	Furin inhibitor	hK5 inh	Thrombin inh	Calpain2 inh
Cc1ccc(C(=O)OCC(=O)c2ccc(Cl)s2)s1	n	n	n	n	n	n
O=[N+]([O-])c1ccc(-c2ccc(S(=O)(=O)NCCN3CCCC3)cc2)cc1	n	n	n	n	n	n
COc1ccc(NC(=S)Nc2ccc3cn[nH]c3c2)cc1	n	n	n	n	49	n
Cc1cc(C(C)(C)C)oc1C(=O)N(CC(=O)NC1CCCC1)Cc1ccccc1Cl	n	n	n	n	n	50.5
c1ccc(Oc2ccc(-c3ccnc4ncnn34)cc2)cc1	n	n	n	n	n	68
Cc1ccccc1NC(=O)C1(NC(=O)c2cccc(N3C(=O)CSC3c3ccccc3)c2)CCCCC1 (stereo not given)	n	n	n	80.0	n	n
C/C(=N\Nc1nc(N2CCCCC2)nc(N2CCOCC2)n1)c1ccccc1O	n	n	n	n	n	n
CN(C)c1ccnc(Oc2ccc(C(C)(C)C)cc2)c1C#N	n	n	n	n	n	59.4
FC(F)(F)c1ccc(C2NCCc3sccc32)cc1 (stereo not given)	n	n	n	n	n	n
CC1CCN(S(=O)(=O)c2cccc(-c3cn4cc(Cl)ccc4n3)c2)CC1	n	n	n	n	n	n
OCc1nc2ccccc2n1/N=C/c1cccs1	n	n	n	43	n	n
CC(C)(C)C1CCc2onc(C(=O)NCc3ccc(F)cc3)c2C1 (stereo not given)	n	n	n	n	n	51.8
O=C(c1ccc(S(=O)(=O)NCC2CCCO2)cc1)N1CCc2ccccc21 (stereo not given)	n	n	n	n	n	n
CCCCOc1ccc(CONS(=O)(=O)c2ccc(NC(C)=O)cc2)cc1Cl	n	n	n	n	n	50
Cn1ncc(Cl)c1C(=O)Nc1cccc(Cl)c1	n	n	30	n	n	n
O=C(COC(=O)c1ccc[nH]c1=O)NCC1CCCO1 (stereo not given)	n	n	30.3	n	n	n
Cc1ccccc1CN1C(=O)C(C)S/C1=N/N=C/c1ccco1 (stereo not given)	n	n	n	n	n	n
O=C(NCCc1nc2ccccc2[nH]1)c1ccco1	n	n	n	52.0	n	n
COc1cc(CNC(C)(C)CO)cc(Br)c1OCc1ccc(Cl)cc1	n	n	n	n	n	n
CC(C)Oc1ccc(N2CC(C(=O)NC3=NCCS3)CC2=O)cc1 (stereo not given)	n	n	n	n	41.4	n
CCC(=O)N1CCc2cc(S(=O)(=O)CCC(=O)Nc3ccc(C)cn3)ccc21	n	n	n	n	n	n
COc1ccccc1OCC(O)CN1C(=O)NC(C)(C)C1=O (stereo not given)	n	n	n	63.7	n	n
Cc1ccc(C)c2[nH]c(=O)c(CN(CCN3CCOCC3)Cc3nnnn3CC3CCCO3)cc12 (stereo not given)	n	n	n	n	n	n
O=C1CC(Sc2ccc(Cl)cc2)C(=O)N1c1ccc2c(c1)OCCO2 (stereo not given)	n	44	n	53	n	n
CCOc1ccc(S(=O)(=O)n2ccc(C)n2)c2ccccc12	n	n	n	49	n	n
Cc1ccccc1C([O-])=Nc1ccc[n+](-c2nc3ccccc3nc2NS(=O)(=O)c2ccccc2)c1	n	n	n	n	n	n
COC(C[C@H](O)C[C@@H](O)[C@H](C)OCc1ccccc1)OC	46	n	n	n	n	n
O=C(O)CCN1C(=O)C2C3c4ccccc4C(c4ccccc43)[C@@H]2C1=O (stereo not given in full)	46	n	n	n	n	n
